According to ChEMBL document CHEMBL2040803, “Synthesis and anticonvulsant activity of ethyl 1-(2-arylhydrazinecarboxamido)-2,2-dimethylcyclopropanecarboxylate derivatives” (Eur J Med Chem, 2012):
Calls of active or inactive are those of the source.

Assays:
Mus musculus [1] = experiment: Anticonvulsant activity in Kunming mouse assessed as protection against maximal electroshock-induced seizures at 100 mg/kg, ip measured after 0.5 hr; type: functional, organism-based; design: dose 100 mg/kg
Outline: (§1)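 Male Kunming mice (20 ± 2.0 g) were dosed ip at 30, 100 and 300 mg/kg as a suspension in 0.5% methylcellulose, one to four mice per dose. A 60-Hz, 50-mA current was applied through corneal electrodes for 0.25 s at 0.5 h and 4.0 h after dosing. Absence of hindlimb tonic extension counted as protection. The value is the minimal dose protecting half or more of the mice.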

Mus musculus [2] = experiment: Anticonvulsant activity in Kunming mouse assessed as protection against maximal electroshock-induced seizures at 300 mg/kg, ip measured after 4 hrs; type: functional, organism-based; design: dose 300 mg/kg; outline: as §1
Mus musculus [3] = experiment: Anticonvulsant activity in Kunming mouse assessed as protection against subcutaneous pentylenetetrazol-induced clonic seizures at 300 mg/kg, ip measured after 0.5 hrs; type: functional, organism-based; design: dose 300 mg/kg
Outline: (§2)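 Male Kunming mice (20 ± 2.0 g) received ip doses of 30, 100 or 300 mg/kg as a suspension in 0.5% methylcellulose, one to four mice per dose. Pentylenetetrazole in 0.9% saline was injected subcutaneously. Protection meant failure to show even a threshold seizure (a single clonic spasm lasting at least 5 s), read at 0.5 h and 4.0 h. Activity was scored as the minimal dose protecting half or more of the mice.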

Mus musculus [4] = experiment: Anticonvulsant activity in Kunming mouse assessed as protection against subcutaneous pentylenetetrazol-induced clonic seizures at 300 mg/kg, ip measured after 4 hrs; type: functional, organism-based; design: dose 300 mg/kg; outline: as §2
Mus musculus [5] = experiment: Neurotoxicity in Kunming mouse at 300 mg/kg, ip after 0.5 hr by rotorod test; type: toxicity, organism-based; design: dose 300 mg/kg, route intraperitoneal; settings: in vivo
Outline: (§3)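 Trained male Kunming mice were given ip doses of 30, 100 or 300 mg/kg, one to four per dose. They were placed on a 1 in. knurled rod rotating at 6 rpm, and examined at 0.5 h and 4.0 h. Neurotoxicity was inability to keep balance for at least 1 min in each of four trials. The value is the minimal dose giving toxicity in half or more of the mice.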

Mus musculus [6] = experiment: Neurotoxicity in Kunming mouse at 300 mg/kg, ip after 4 hrs by rotorod test; type: toxicity, organism-based; design: dose 300 mg/kg, route intraperitoneal; settings: in vivo; outline: as §3
Mus musculus [7] = experiment: Anticonvulsant activity in Kunming mouse assessed as protection against maximal electroshock-induced seizures at 30 mg/kg, ip measured after 0.5 hr; type: functional, organism-based; design: dose 30 mg/kg; outline: as §1
Mus musculus [8] = experiment: Anticonvulsant activity in Kunming mouse assessed as protection against maximal electroshock-induced seizures at 30 mg/kg, ip measured after 4 hrs; type: functional, organism-based; design: dose 30 mg/kg; outline: as §1
Mus musculus [9] = experiment: Neurotoxicity in Kunming mouse at 100 mg/kg, ip after 0.5 hr by rotorod test; type: toxicity, organism-based; design: dose 100 mg/kg, route intraperitoneal; settings: in vivo; outline: as §3
Mus musculus [10] = experiment: Anticonvulsant activity in ip dosed Kunming mouse assessed as protection against subcutaneous pentylenetetrazol-induced clonic seizures; type: functional
Mus musculus [11] = experiment: Neurotoxicity in Kunming mouse at 100 mg/kg, ip after 4 hrs by rotorod test; type: toxicity, organism-based; design: dose 100 mg/kg, route intraperitoneal; settings: in vivo; outline: as §3
Mus musculus [12] = experiment: Anticonvulsant activity in Kunming mouse assessed as protection against maximal electroshock-induced seizures at 300 mg/kg, ip measured after 0.5 hr; type: functional, organism-based; design: dose 300 mg/kg; outline: as §1
Mus musculus [13] = experiment: Anticonvulsant activity in Kunming mouse assessed as protection against maximal electroshock-induced seizures at 100 mg/kg, ip measured after 4 hrs; type: functional, organism-based; design: dose 100 mg/kg; outline: as §1
Mus musculus [14] = experiment: Anticonvulsant activity in Kunming mouse assessed as protection against subcutaneous pentylenetetrazol-induced clonic seizures at 100 mg/kg, ip measured after 0.5 hrs; type: functional, organism-based; design: dose 100 mg/kg; outline: as §2
Mus musculus [15] = experiment: Anticonvulsant activity in ip dosed Kunming mouse assessed as protection against maximal electroshock-induced seizures; type: functional
[16] = Neurotoxicity in ip dosed Kunming mouse measured 30 mins post compound administration by rotorod test; type: toxicity, organism-based; settings: in vivo
Mus musculus [17] = species on record: Mus musculus; experiment: Protective index, ratio of TD50 for neurotoxicity in Kunming mouse to ED50 for protection against MES-induced seizures in Kunming mouse; type: functional
Mus musculus [18] = experiment: Protective index, ratio of TD50 for neurotoxicity in Kunming mouse to ED50 for protection against subcutaneous pentylenetetrazol-induced clonic seizures in Kunming mouse; type: functional
Mus musculus [19] = experiment: Anticonvulsant activity in Kunming mouse assessed as protection against subcutaneous pentylenetetrazol-induced clonic seizures at 100 mg/kg, ip measured after 4 hrs; type: functional, organism-based; design: dose 100 mg/kg; outline: as §2

| Compound | Activity (Mus musculus [2]) | Activity (Mus musculus [3]) | Activity (Mus musculus [4]) | Activity (Mus musculus [5]) | Activity (Mus musculus [6]) | Activity (Mus musculus [12]) | further results |
| --- | --- | --- | --- | --- | --- | --- | --- |
| CCOC(=O)C1(NC(=O)NNC(=O)c2ccc(F)cc2)CC1(C)C (stereo unspecified) | Active | Active | inactive | Non-toxic | Non-toxic |  | Activity (Mus musculus [1]): Active |
| CCOC(=O)C1(NC(=O)NNC(=O)c2ccc(C)cc2)CC1(C)C (stereo unspecified) | inactive | inactive | Active | Non-toxic | Toxic |  | Activity (Mus musculus [1]): Active |
| CCOC(=O)C1(NC(=O)NNC(=O)c2ccccc2Cl)CC1(C)C (stereo unspecified) | Active | Active | inactive | Non-toxic | Toxic |  | Activity (Mus musculus [1]): Active |
| O=C1NC(=O)C(c2ccccc2)(c2ccccc2)N1 [PHENYTOIN] |  | inactive | inactive |  |  |  | Activity (Mus musculus [7]): Active; Activity (Mus musculus [8]): Active; Activity (Mus musculus [9]): Toxic; ED50 (Mus musculus [10]): > 300 mg/kg; Activity (Mus musculus [11]): Toxic |
| CCOC(=O)C1(NC(=O)NNC(=O)c2cccs2)CC1(C)C (stereo unspecified) |  | Active | Active |  | Toxic | inactive | Activity (Mus musculus [13]): Active; Activity (Mus musculus [9]): Toxic |
| CCOC(=O)C1(NC(=O)NNC(=O)c2ccc([N+](=O)[O-])cc2)CC1(C)C (stereo unspecified) | inactive | inactive | inactive | Non-toxic | Toxic |  | Activity (Mus musculus [1]): Active |
| CCOC(=O)C1(NC(=O)NNC(=O)c2ccc(OC)cc2)CC1(C)C (stereo unspecified) | Active |  | inactive | Non-toxic | Non-toxic | Active | Activity (Mus musculus [14]): Active |
| CCOC(=O)C1(NC(=O)NNC(=O)c2ccccc2)CC1(C)C (stereo unspecified) | inactive | Active | inactive | Toxic | Non-toxic | Active |  |
| CCC1(c2ccccc2)C(=O)NC(=O)NC1=O [PHENOBARBITAL] |  |  |  |  |  |  | ED50 (Mus musculus [15]): 21.8 mg/kg; ED50 (Mus musculus [10]): 13.2 mg/kg |
| CCOC(=O)C1(NC(=O)NNC(=O)c2ccncc2)CC1(C)C (stereo unspecified) | Active | inactive | inactive |  | Toxic | inactive | Activity (Mus musculus [9]): Toxic |
| CCOC(=O)C1(NC(=O)NNC(=O)c2cccnc2)CC1(C)C (stereo unspecified) | inactive | inactive | Active |  | Toxic | inactive | Activity (Mus musculus [9]): Toxic |
| CCOC(=O)C1(NC(=O)NNC(=O)c2ccc(CC)cc2)CC1(C)C (stereo unspecified) | Active | Active | inactive | Non-toxic | Non-toxic | Active |  |
| CCOC(=O)C1(NC(=O)NNC(=O)c2ccc(Cl)cc2)CC1(C)C (stereo unspecified) | Active | inactive | Active | Non-toxic | Toxic |  | Activity (Mus musculus [7]): Active; ED50 (Mus musculus [15]): 20.1 mg/kg; ED50 (Mus musculus [10]): 335 mg/kg; TD50 at 0.5 h [16]: 382 mg/kg; Ratio TD50/ED50 (Mus musculus [17]): 19; Ratio TD50/ED50 (Mus musculus [18]): 1.1 |
| CCOC(=O)C1(NC(=O)NNC(=O)c2ccccc2Br)CC1(C)C (stereo unspecified) |  | Active | Active | Non-toxic | Non-toxic | Active | Activity (Mus musculus [8]): Active |
| CCOC(=O)C1(NC(=O)NNC(=O)c2ccc(C(F)(F)F)cc2)CC1(C)C (stereo unspecified) |  | Active |  | Non-toxic | Non-toxic |  | Activity (Mus musculus [7]): Active; Activity (Mus musculus [8]): Active; Activity (Mus musculus [19]): Active; ED50 (Mus musculus [15]): 9.8 mg/kg; ED50 (Mus musculus [10]): 58.4 mg/kg; TD50 at 0.5 h [16]: 332 mg/kg; Ratio TD50/ED50 (Mus musculus [17]): 33.9; Ratio TD50/ED50 (Mus musculus [18]): 5.9 |
| NC(=O)N1c2ccccc2C=Cc2ccccc21 [CARBAMAZEPINE] |  |  |  |  |  |  | ED50 (Mus musculus [15]): 8.8 mg/kg; ED50 (Mus musculus [10]): > 100 mg/kg |
| CCCC(CCC)C(=O)O [VALPROIC ACID] |  |  |  |  |  |  | ED50 (Mus musculus [10]): 149 mg/kg |
| CCOC(=O)C1(NC(=O)NNC(=O)c2ccc(OC)c(OC)c2)CC1(C)C (stereo unspecified) | Active | inactive | inactive | Non-toxic | Toxic | Active |  |
| CCC1(C)CC(=O)NC1=O (stereo unspecified) [ETHOSUXIMIDE] | inactive |  | Active | Non-toxic | Non-toxic | inactive | Activity (Mus musculus [14]): Active |
| CCOC(=O)C1(NC(=O)NNC(=O)c2ccco2)CC1(C)C (stereo unspecified) | Active | inactive | inactive |  | Toxic | inactive | Activity (Mus musculus [9]): Toxic |
| CCOC(=O)C1(NC(=O)NNC(=O)c2ccccc2F)CC1(C)C (stereo unspecified) | inactive | inactive | inactive | Non-toxic | Toxic | Active |  |
| CCOC(=O)C1(NC(=O)NNC(=O)c2cccc(C)c2)CC1(C)C (stereo unspecified) | inactive | inactive | inactive | Non-toxic | Non-toxic |  | Activity (Mus musculus [1]): Active |
| CCOC(=O)C1(NC(=O)NNC(=O)c2ccc(N(C)C)cc2)CC1(C)C (stereo unspecified) | Active | inactive | inactive | Non-toxic | Toxic | Active |  |
| CCOC(=O)C1(NC(=O)NNC(=O)c2ccc(C(C)(C)C)cc2)CC1(C)C (stereo unspecified) | inactive | Active | inactive | Non-toxic | Toxic |  | Activity (Mus musculus [1]): Active |
| CCOC(=O)C1(NC(=O)NNC(=O)c2ccccc2C)CC1(C)C (stereo unspecified) |  |  | inactive | Non-toxic | Non-toxic |  | Activity (Mus musculus [1]): Active; Activity (Mus musculus [13]): Active; Activity (Mus musculus [14]): Active |
| CCOC(=O)C1(NC(=O)NN2C(=O)c3ccccc3C2=O)CC1(C)C (stereo unspecified) |  |  | Active | Non-toxic | Non-toxic |  | Activity (Mus musculus [7]): Active; Activity (Mus musculus [13]): Active; Activity (Mus musculus [14]): Active; ED50 (Mus musculus [15]): 23.6 mg/kg; ED50 (Mus musculus [10]): 213 mg/kg; TD50 at 0.5 h [16]: 352 mg/kg; Ratio TD50/ED50 (Mus musculus [17]): 14.9; Ratio TD50/ED50 (Mus musculus [18]): 1.7 |
| CCOC(=O)C1(NC(=O)NNC(=O)c2cc(OC)c(OC)c(OC)c2)CC1(C)C (stereo unspecified) | Active | inactive | inactive | Toxic | Non-toxic | Active |  |
| CCOC(=O)C1(NC(=O)NNC(=O)c2ccc(Br)cc2)CC1(C)C (stereo unspecified) | inactive | inactive | inactive | Non-toxic | Toxic |  | Activity (Mus musculus [1]): Active |
